Legend:
[1] = species: Mus musculus; assay: Anticonvulsant activity against audiogenic seizures in DBA/2 mice in clonic phase.; format: functional
In short: (§1)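 DBA/2 mice (8–12 g, 22–25 days), groups of 10, given ip doses of 3.3–200 µmol/kg in 50% DMSO/50% saline. Auditory stimulation 30 min later after 60 s habituation under a dome. Incidence of each seizure phase scored. ED50 by Litchfield–Wilcoxon, at least 32 animals, 95% confidence limits.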

[2] = Partition coefficient (logP); format: physicochemical; conditions: octanol/water
In short: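 log P calculated with XLOGP 2.0, not measured.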

[3] = Protective index as the ratio of TD50 to ED50 (from the clonic phase of the audiogenic seizures).; conditions: for selectivity ratio: read-out: PI
In short: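 Ratio of rotarod TD50 to ED50 from the clonic phase of audiogenic seizures in DBA/2 mice, both after ip dosing.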

[4] = Toxicity assessed by Rotarod test (locomotor deficit) in mice.; format: organism-based; conditions: mouse, in vivo
In short: (§2)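 Male Swiss mice (20–26 g), groups of 10, trained on a 3-cm rotarod at 8 rpm. Tested 30 min after ip dosing; impairment defined as failure to stay on for 2 min. TD50 by Litchfield–Wilcoxon, at least 32 animals, 95% confidence limits.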

[5] = Anticonvulsant activity against audiogenic seizures in DBA/2 mice in tonic phase; format: functional; conditions: Mus musculus; in short: as §1
[6] = Percentage reduction of KA (kainate) evoked currents at a concentration of 100 uM in cerebellar neurons; format: functional
In short: (§3)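 Whole-cell voltage clamp of rat cerebellar granule neurons cultured 7 days (7–8-day-old Sprague–Dawley pups; Ara-C 10 µM from 24 h). External solution pH 7.4. KA or ATPA and test agent all applied at 100 µM by Y-tube, DMSO final below 1%. Mean ± SE of at least 10 cells.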

[7] = Percentage reduction of ATPA evoked currents at a concentration of 100 uM in cerebellar neurons; format: functional; in short: as §3
[8] = species: Rattus norvegicus; assay: Percentage reduction of ATPA evoked currents at a concentration of 100 uM in cerebellar neurons
[9] = species: Rattus norvegicus; assay: Percentage reduction of KA (kainate) evoked currents at a concentration of 100 uM in cerebellar neurons
[10] = test system: Mus musculus; assay: Anticonvulsant activity against KA induced seizures in DBA/2 mice at a dose of 32 mg/kg at CD97 after intraperitoneal administration (95% confidence limits); format: functional; conditions: ip
[11] = test system: Mus musculus; assay: Anticonvulsant activity against audiogenic seizures in DBA/2 mice in clonic phase after 90 min intraperitoneal administration (95% confidence limit in parentheses)*indicates p<0.05; format: functional; conditions: ip, 1.5 h
In short: (§4)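 Time course: DBA/2 mice (8–12 g, 22–25 days) dosed ip in 50% DMSO/50% saline and challenged with sound 15 to 120 min after dosing. Clonic phase scored; ED50 in µmol/kg by Litchfield–Wilcoxon with 95% confidence limits. Between-compound differences at each time by Litchfield–Wilcoxon (*p<0.05, **p<0.01).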

[12] = Locomotion assessed by Rotarod test in mice; format: organism-based; conditions: mouse, in vivo; in short: as §2
[13] = species: Mus musculus; assay: Anticonvulsant activity against MES induced seizures in swiss mice in tonic phase (95% confidence limits); format: functional
In short: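 Swiss mice dosed ip in 50% DMSO/50% saline, then shocked via ear-clip electrodes (50 mA, 20 ms pulse width, 35 Hz, 400 ms). Protection defined as abolition of tonic hindlimb extension. Four to five doses, 8–10 mice each; ED50 by Litchfield–Wilcoxon with 95% confidence limits.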

[14] = species: Mus musculus; assay: Anticonvulsant activity against PTZ induced seizures in swiss mice in clonic phase (95% confidence limits); format: functional
[15] = test system: Mus musculus; assay: Anticonvulsant activity against AMPA induced seizures in DBA/2 mice after intracerebro ventricular administration at the CD97 for tonus (11.7 nmol) (95% confidence limits); format: functional; conditions: central
[16] = test system: Mus musculus; assay: Anticonvulsant activity against audiogenic seizures in DBA/2 mice in clonic phase after 15 min intraperitoneal administration (95% confidence limit in parentheses); format: functional; conditions: ip, 0.25 h; in short: as §4
[17] = test system: Mus musculus; assay: Anticonvulsant activity against audiogenic seizures in DBA/2 mice in clonic phase after 60 min intraperitoneal administration (95% confidence limit in parentheses)**indicates p<0.01; format: functional; conditions: ip, 1 h
In short: (§5)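 DBA/2 mice (8–12 g, 22–25 days old), genetically sound-susceptible, groups of 10. Dosed ip (0.1 mL/10 g) as fresh solution in 50% DMSO/50% saline, doses 3.3-200 μmol/kg; auditory stimulation after 60 s habituation under dome, at 30 min (time-course: 15–120 min post-dose).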

[18] = test system: Mus musculus; assay: Anticonvulsant activity against audiogenic seizures in DBA/2 mice in clonic phase after 30 min intraperitoneal administration (95% confidence limit in parentheses)**indicates p<0.01; format: functional; conditions: ip, 0.5 h; in short: as §5
[19] = species: Mus musculus; assay: Anticonvulsant activity against audiogenic seizures in DBA/2 mice in tonic phase (95% confidence limit in parentheses); format: functional; in short: as §5
[20] = species: Rattus norvegicus; assay: Percentage reduction of KA (kainate) evoked currents at a concentration of 100 uM in cerebellar neurons; remark: listed apart in the source
[21] = test system: Mus musculus; assay: Anticonvulsant activity against AMPA induced seizures in DBA/2 mice after intracerebro ventricular administration at the CD97 for clonus (9.7 nmol) (95% confidence limits); format: functional; conditions: central
[22] = test system: Mus musculus; assay: Anticonvulsant activity against audiogenic seizures in DBA/2 mice in clonic phase after 45 min intraperitoneal administration (95% confidence limit in parentheses)**indicates p<0.01; format: functional; conditions: ip, 0.75 h; in short: as §5
[23] = test system: Mus musculus; assay: Anticonvulsant activity against audiogenic seizures in DBA/2 mice in clonic phase after 120 min intraperitoneal administration (95% confidence limit in parentheses); format: functional; conditions: ip, 2 h; in short: as §4
[24] = species: Rattus norvegicus; assay: Percentage reduction of ATPA evoked currents at a concentration of 100 uM in cerebellar neurons; remark: listed apart in the source
[25] = Protective index as the ratio of TD50 value to that of ED50 value (from the clonic phase of the audiogenic seizures).; format: functional
In short: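 PI = TD50/ED50. TD50 from rotarod (3 cm, 8 rpm; failure to stay on for 2 min) in male Swiss mice 30 min after ip dosing; ED50 from clonic phase of audiogenic seizures in DBA/2 mice 30 min after ip dosing (50% DMSO/saline). Both by Litchfield–Wilcoxon, ≥32 animals each.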

| Compound | ED50 [1] [µmol/kg] | logP ([2]; read-out: logP) | selectivity ratio [3] | TD50 [4] [µmol/kg] | ED50 [5] [µmol/kg] | also measured |
| --- | --- | --- | --- | --- | --- | --- |
| CCCCOC(=O)Cc1cc2c(cc1/C(=N/NC(=O)NC)c1ccc(N)cc1)OCO2 | 66.2 | 3.81 | 2.7 | 179 | 39.8 | – |
| CNC(=O)NC(=O)Cc1cc2c(cc1Cc1ccc(N)cc1)OCO2 | 9.28 | 2.23 | 3.6 | 33.3 | 7.65 | Reduction [6]: 54%; Reduction [7]: 32% |
| CCCCOC(=O)Cc1cc2c(cc1/C(=N/NC(=O)NCC)c1ccc(N)cc1)OCO2 | 53.1 | 4.24 | 2.2 | 117 | 38.7 | – |
| CNC(=O)NC(=O)Cc1ccc2c(c1)OCO2 | 87.8 | 1.09 | 2.5 | 219 | 74.4 | – |
| Nc1ccc(C2=NNC(=O)Cc3cc4c(cc32)OCO4)cc1 | – | 2.58 | 6.3 | – | – | Reduction [8]: 94% |
| CCCOC(=O)Cc1cc2c(cc1/C(=N/NC(=O)NC)c1ccc(N)cc1)OCO2 | 18 | 3.24 | 3.8 | 68.5 | 8.93 | – |
| CNC(=O)NC(=O)Cc1cc2c(cc1C(=O)c1ccc(N)cc1)OCO2 | 39.5 | 1.82 | 3.4 | 134 | 28.9 | – |
| CCNC(=O)N/N=C(\c1ccc(N)cc1)c1cc2c(cc1CC(=O)OC)OCO2 | 30.3 | 2.89 | 3.7 | 113 | 32.8 | – |
| CCCNC(=O)N1N=C(c2ccc(N)cc2)c2cc3c(cc2CC1=O)OCO3 | – | 2.77 | 2.6 | 182 | – | – |
| CCCCNC(=O)N1N=C(c2ccc(N)cc2)c2cc3c(cc2CC1=O)OCO3 | – | 3.34 | 2.8 | 108 | – | – |
| CC1=NN=C(c2ccc(N)cc2)c2cc3c(cc2C1)OCO3 [GYKI-52466] | – | 3.51 | 2.1 | – | – | Reduction [8]: 45%; Reduction [9]: 47% |
| COC(=O)Cc1cc2c(cc1Cc1ccc(N)cc1)OCO2 | 54.3 | 2.68 | 3.1 | 169 | 47.7 | – |
| CNC(=O)N/N=C(\c1ccc(N)cc1)c1cc2c(cc1CC(=O)OC)OCO2 (stereo in doubt; 10) | – | – | – | – | – | ED50 [10]: 16.6 µmol/kg; ED50 [11]: 25.5 µmol/kg; TD50 [12]: 28.3 µmol/kg; logP [2]: 2.46; ED50 [13]: 15.7 µmol/kg; ED50 [14]: 14.7 µmol/kg; ED50 [15]: 8.9 µmol/kg; PI [3]: 3.6; ED50 [16]: 24.1 µmol/kg; ED50 [17]: 10.2 µmol/kg; ED50 [18]: 7.87 µmol/kg; ED50 [19]: 4.62 µmol/kg; Reduction [20]: 60%; ED50 [21]: 13.9 µmol/kg; ED50 [22]: 7.75 µmol/kg; ED50 [23]: 36.8 µmol/kg; Reduction [24]: 75% |
| CCCNC(=O)N/N=C(\c1ccc(N)cc1)c1cc2c(cc1CC(=O)OC)OCO2 | 57.1 | 3.24 | 3.1 | 177 | 42.8 | – |
| CCNC(=O)N/N=C(\c1ccc(N)cc1)c1cc2c(cc1CC(=O)OCC)OCO2 | 84.4 | 3.31 | 2.7 | 227 | 60.8 | – |
| CCNC(=O)N1N=C(c2ccc(N)cc2)c2cc3c(cc2CC1=O)OCO3 | – | 2.41 | 3.8 | 134 | – | – |
| CCCOC(=O)Cc1cc2c(cc1/C(=N/NC(=O)NCC)c1ccc(N)cc1)OCO2 | 55.5 | 3.67 | 3.4 | 187 | 40.3 | – |
| CNC(=O)N/N=C(\c1ccc(N)cc1)c1cc2c(cc1CC(=O)OC)OCO2 (stereo in doubt; 29) | 10.4 | 2.99 | 3.7 | 38.6 | 9.51 | – |
| CCCCNC(=O)N/N=C(\c1ccc(N)cc1)c1cc2c(cc1CC(=O)OC)OCO2 | 65 | 3.81 | 2.9 | 188 | 38.2 | – |
| CCOC(=O)Cc1cc2c(cc1/C(=N/NC(=O)NC)c1ccc(N)cc1)OCO2 | 28.8 | 2.89 | 3.3 | 95.1 | 10.9 | – |
| CNC(=O)N1N=C(c2ccc(N)cc2)c2cc3c(cc2CC1=O)OCO3 | – | 1.99 | – | – | – | TD50 [12]: 48.6 µmol/kg; Reduction [8]: 50%; PI [25]: 3.9 |

Reference: ChEMBL document CHEMBL1135822, “Novel potent AMPA/kainate receptor antagonists: synthesis and anticonvulsant activity of a series of 2-[(4-alkylsemicarbazono)-(4-amino-phenyl)methyl]-4,5-methylenedioxyphenylacetic acid alkyl esters” (J Med Chem, 2002)
